“And” between values parts separate entries of the source, which are not always exact repeats. Equal entries are not always repeated. Each block holds one compound with its values, some of them ahead of it.
What was measured:
[1] = biological target: T1, Ornithine decarboxylase (Rattus norvegicus) (UniProt P09057); assay: In vivo inhibitory activity against Ornithine Decarboxylase (ODC) in H-35 hepatoma cells; type: functional; set-up: unit not given here
T1 sequence (whole entry): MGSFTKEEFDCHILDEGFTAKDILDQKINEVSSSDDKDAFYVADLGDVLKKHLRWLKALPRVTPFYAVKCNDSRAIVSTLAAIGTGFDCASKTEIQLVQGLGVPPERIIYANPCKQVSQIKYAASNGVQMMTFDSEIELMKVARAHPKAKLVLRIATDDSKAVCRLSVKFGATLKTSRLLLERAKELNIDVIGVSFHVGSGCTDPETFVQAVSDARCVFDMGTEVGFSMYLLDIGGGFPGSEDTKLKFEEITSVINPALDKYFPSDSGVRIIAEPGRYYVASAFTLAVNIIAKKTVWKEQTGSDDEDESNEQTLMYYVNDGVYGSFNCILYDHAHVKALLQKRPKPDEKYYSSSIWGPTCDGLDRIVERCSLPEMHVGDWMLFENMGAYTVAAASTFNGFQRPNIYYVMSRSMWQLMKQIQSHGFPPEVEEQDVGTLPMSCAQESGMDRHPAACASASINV

[2] = biological target: T1, Ornithine decarboxylase (Rattus norvegicus); assay: In vivo inhibitory activity against Ornithine Decarboxylase (ODC) in rats; type: functional, organism-based; set-up: concentration or dose not given beside the values
Ornithine decarboxylase = biological target: T2, Ornithine decarboxylase (Rattus norvegicus, UniProt P09057); assay: (§1) In vitro inhibitory activity against Ornithine Decarboxylase (ODC) isolated from the livers of thioactamide treated rats.; type: functional, tissue-based, Liver
T2 sequence (P09057 whole entry): T1 sequence (whole entry)
Outline: (§2)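 ODC was partially purified from livers of rats injected with thioacetamide (100 mg/kg), with specific activity 0.2 nmol/min per mg protein. Activity was measured in vitro across inhibitor concentrations. Ki was obtained by replotting apparent Km against inhibitor concentration.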

[3] = as §1; type: functional, tissue-based, Rattus norvegicus, Liver; outline: as §2
Rattus norvegicus [4] = organism: Rattus norvegicus; assay: Effect on spermine content of (+) isomer Dexamethasone treated rats after 4 hour; type: functional
Outline: (§3)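 Female Wistar rats (100-130 g) were pretreated with dexamethasone or thioacetamide, and the analogue was given ip in saline-buffered solution. Liver was sampled 1 h or 3-4 h later. Free polyamines and analogue were measured in perchloric extracts. Polyamines are expressed as % of the inducer-treated liver content. Analogue is expressed as % of the total injected per g liver (10 ± 0.5 μmol). Mean ± SD, three experiments in duplicate.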

Rattus norvegicus [5] = organism: Rattus norvegicus; assay: Effect on spermine content of (-) isomer Dexamethasone treated rats after 1 hour; type: functional; outline: as §3
Rattus norvegicus [6] = organism: Rattus norvegicus; assay: Effect on spermine content of Dexamethasone treated rats.; type: functional; outline: as §3
Rattus norvegicus [7] = organism: Rattus norvegicus; assay: Effect on spermine content of Thioacetamide treated rats after 1 hr; type: functional; outline: as §3
Rattus norvegicus [8] = organism: Rattus norvegicus; assay: Effect on spermine content of Thioacetamide treated rats after 3 hour; type: functional; outline: as §3
Rattus norvegicus [9] = organism: Rattus norvegicus; assay: Effect on spermine content of Thioacetamide treated rats after 3 hr; type: functional; outline: as §3
Rattus norvegicus [10] = organism: Rattus norvegicus; assay: Effect on spermine content of Thioacetamide treated rats.; type: functional; outline: as §3
Rattus norvegicus [11] = organism: Rattus norvegicus; assay: Effect on spermine content of meso isomer Dexamethasone treated rats after 1 hour; type: functional; outline: as §3
Rattus norvegicus [12] = organism: Rattus norvegicus; assay: Effect on spermine content of meso isomer Dexamethasone treated rats after 4 hour; type: functional; outline: as §3
Rattus norvegicus [13] = organism: Rattus norvegicus; assay: Effect on spermidine content of Thioacetamide treated rats.; type: functional; outline: as §3
Rattus norvegicus [14] = organism: Rattus norvegicus; assay: Effect on spermidine content of meso isomer Dexamethasone treated rats after 1 hour; type: functional; outline: as §3
Rattus norvegicus [15] = organism: Rattus norvegicus; assay: Effect on spermidine content of meso isomer Dexamethasone treated rats after 4 hour; type: functional; outline: as §3
Rattus norvegicus [16] = organism: Rattus norvegicus; assay: Effect on spermine content of (+) isomer Dexamethasone treated rats after 1 hour; type: functional; outline: as §3
Rattus norvegicus [17] = organism: Rattus norvegicus; assay: Effect on 1,4-Dimethylputrescine content of (+) isomer Dexamethasone treated rats after 1 hour; type: functional; outline: as §3
Rattus norvegicus [18] = organism: Rattus norvegicus; assay: Effect on 1,4-Dimethylputrescine content of (-) isomer Dexamethasone treated rats after 1 hour; type: functional; outline: as §3
Rattus norvegicus [19] = organism: Rattus norvegicus; assay: Effect on 1,4-Dimethylputrescine content of (-) isomer Dexamethasone treated rats after 4 hour; type: functional; outline: as §3
Rattus norvegicus [20] = organism: Rattus norvegicus; assay: Effect on 1,4-Dimethylputrescine content of Thioacetamide treated rats after 1 hr; type: functional; outline: as §3
Rattus norvegicus [21] = organism: Rattus norvegicus; assay: Effect on 1,4-Dimethylputrescine content of Thioacetamide treated rats after 3 hr; type: functional; outline: as §3
Rattus norvegicus [22] = organism: Rattus norvegicus; assay: Effect on 1,4-Dimethylputrescine content of meso isomer Dexamethasone treated rats after 1 hour; type: functional; outline: as §3
Rattus norvegicus [23] = organism: Rattus norvegicus; assay: Effect on 1,4-Dimethylputrescine content of meso isomer Dexamethasone treated rats after 4 hour; type: functional; outline: as §3
Rattus norvegicus [24] = organism: Rattus norvegicus; assay: Effect on 1,4-Dimethylputrescinecontent of (+) isomer Dexamethasone treated rats after 4 hour; type: functional; outline: as §3
Rattus norvegicus [25] = organism: Rattus norvegicus; assay: Effect on putrescine content of (+) isomer Dexamethasone treated rats after 1 hour; type: functional; outline: as §3
Rattus norvegicus [26] = organism: Rattus norvegicus; assay: Effect on putrescine content of (+) isomer Dexamethasone treated rats after 4 hour; type: functional; outline: as §3
Rattus norvegicus [27] = organism: Rattus norvegicus; assay: Effect on putrescine content of (-) isomer Dexamethasone treated rats after 1 hour; type: functional; outline: as §3
Rattus norvegicus [28] = organism: Rattus norvegicus; assay: Effect on putrescine content of (-) isomer Dexamethasone treated rats after 4 hr; type: functional; outline: as §3
Rattus norvegicus [29] = organism: Rattus norvegicus; assay: Effect on putrescine content of Thioacetamide treated rats after 3 hr; type: functional; outline: as §3
Rattus norvegicus [30] = organism: Rattus norvegicus; assay: Effect on putrescine content of Thioacetamide treated rats.; type: functional; outline: as §3
Rattus norvegicus [31] = organism: Rattus norvegicus; assay: Effect on putrescine content of meso isomer Dexamethasone treated rats after 1 hour; type: functional; outline: as §3
Rattus norvegicus [32] = organism: Rattus norvegicus; assay: Effect on putrescine content of meso isomer Dexamethasone treated rats after 4 hour; type: functional; outline: as §3
Rattus norvegicus [33] = organism: Rattus norvegicus; assay: Effect on spermidine content of (+) isomer Dexamethasone treated rats after 1 hour; type: functional; outline: as §3
Rattus norvegicus [34] = organism: Rattus norvegicus; assay: Effect on spermidine content of (+) isomer Dexamethasone treated rats after 4 hour; type: functional; outline: as §3
Rattus norvegicus [35] = organism: Rattus norvegicus; assay: Effect on spermidine content of (-) isomer Dexamethasone treated rats after 1 hour; type: functional; outline: as §3
Rattus norvegicus [36] = organism: Rattus norvegicus; assay: Effect on spermidine content of (-) isomer Dexamethasone treated rats after 4 hour; type: functional; outline: as §3
Rattus norvegicus [37] = organism: Rattus norvegicus; assay: Effect on spermidine content of Dexamethasone treated rats.; type: functional; outline: as §3
Rattus norvegicus [38] = organism: Rattus norvegicus; assay: Effect on spermidine content of Thioacetamide treated rats after 1 hr; type: functional; outline: as §3
Rattus norvegicus [39] = organism: Rattus norvegicus; assay: Effect on spermidine content of Thioacetamide treated rats after 3 hr; type: functional; outline: as §3
Rattus norvegicus [40] = organism: Rattus norvegicus; assay: Effect on spermine content of (-) isomer Dexamethasone treated rats after 4 hour; type: functional; outline: as §3
Rattus norvegicus [41] = organism: Rattus norvegicus; assay: Effect on putrescine content of Dexamethasone treated rats.; type: functional; outline: as §3

SMILES: CC(N)CCC(C)N (stereo unspecified) [listing 1 of 2 here]
- Activity [1]: 90
- Inhibition [2]: 93%

SMILES: CN(C)CCCCN
- Activity [1]: 68
- Inhibition [2]: 60%
- Ki (Ornithine decarboxylase): 3 mM

SMILES: CC(CN)C(C)CN (mixture of isomers)
- Ki [3]: 1 mM

SMILES: CC(N)CCC(C)N (stereo unspecified) [listing 2 of 2 here]
- Polyamine content (Rattus norvegicus [4]): 1800 nM/g
- Polyamine content (Rattus norvegicus [5]): 2240 nM/g
- Polyamine content (Rattus norvegicus [6]): 2170 nM/g
- Polyamine content (Rattus norvegicus [7]): 2600 nM/g and 2500 nM/g and 2350 nM/g
- Polyamine content (Rattus norvegicus [8]): 2600 nM/g
- Polyamine content (Rattus norvegicus [9]): 3000 nM/g and 2350 nM/g
- Polyamine content (Rattus norvegicus [10]): 2400 nM/g
- Polyamine content (Rattus norvegicus [11]): 2060 nM/g
- Polyamine content (Rattus norvegicus [12]): 2250 nM/g
- Polyamine content (Rattus norvegicus [13]): 2680 nM/g
- Polyamine content (Rattus norvegicus [14]): 1920 nM/g
- Polyamine content (Rattus norvegicus [15]): 2280 nM/g
- Polyamine content (Rattus norvegicus [16]): 1930 nM/g
- Polyamine content (Rattus norvegicus [17]): 1800 nM/g
- Polyamine content (Rattus norvegicus [18]): 1640 nM/g
- Polyamine content (Rattus norvegicus [19]): 40 nM/g
- Polyamine content (Rattus norvegicus [20]): 2700 nM/g and 1850 nM/g and 2800 nM/g
- Polyamine content (Rattus norvegicus [21]): 1550 nM/g and 900 nM/g and 1150 nM/g
- Polyamine content (Rattus norvegicus [22]): 1640 nM/g
- Polyamine content (Rattus norvegicus [23]): 50 nM/g
- Polyamine content (Rattus norvegicus [24]): 400 nM/g
- Polyamine content (Rattus norvegicus [25]): 60 nM/g
- Polyamine content (Rattus norvegicus [26]): 660 nM/g
- Polyamine content (Rattus norvegicus [27]): 100 nM/g
- Polyamine content (Rattus norvegicus [28]): 580 nM/g
- Polyamine content (Rattus norvegicus [29]): 290 nM/g and 510 nM/g and 410 nM/g
- Polyamine content (Rattus norvegicus [30]): 1370 nM/g
- Polyamine content (Rattus norvegicus [31]): 160 nM/g
- Polyamine content (Rattus norvegicus [32]): 890 nM/g
- Polyamine content (Rattus norvegicus [33]): 2180 nM/g
- Polyamine content (Rattus norvegicus [34]): 850 nM/g
- Polyamine content (Rattus norvegicus [35]): 1280 nM/g
- Polyamine content (Rattus norvegicus [36]): 2080 nM/g
- Polyamine content (Rattus norvegicus [37]): 2300 nM/g
- Polyamine content (Rattus norvegicus [38]): 1870 nM/g and 1950 nM/g and 2800 nM/g
- Polyamine content (Rattus norvegicus [39]): 2400 nM/g and 1475 nM/g and 2500 nM/g
- Polyamine content (Rattus norvegicus [40]): 2220 nM/g
- Polyamine content (Rattus norvegicus [41]): 980 nM/g

SMILES: CC(N)CCC(C)N (single isomer, unassigned; (+))
- Activity [1]: 96
- Inhibition [2]: 98%

SMILES: CC(N)CC(C)CN (mixture of isomers)
- Activity [1]: 85
- Inhibition [2]: 76%
- Ki (Ornithine decarboxylase): 2.9 mM

The remaining lines, values ahead:

- Activity [1]: 72
- Inhibition [2]: 30%
SMILES: CNCCCCNC

- Activity [1]: 97
- Inhibition [2]: 97%
SMILES: CC(N)CCC(C)N (single isomer, unassigned; (-))

- Activity [1]: 75
- Inhibition [2]: 70%
- Ki (Ornithine decarboxylase): 3.8 mM
SMILES: CC(N)C(C)CCN (mixture of isomers)

- Activity [1]: 90
- Inhibition [2]: 55%
- Ki (Ornithine decarboxylase): 3.3 mM
SMILES: NCCCCN [PUTRESCINE]

- Activity [1]: 91
- Inhibition [2]: 96%
SMILES: CC(N)CCC(C)N (racemic)

— ChEMBL document CHEMBL1125165, “Inhibition of ornithine decarboxylase by the isomers of 1,4-dimethylputrescine” (J Med Chem, 1990)
